Laboratory results: ChEMBL document CHEMBL1240350, “In vitro activity of CEM-101 against Streptococcus pneumoniae and Streptococcus pyogenes with defined macrolide resistance mechanisms” (Antimicrob Agents Chemother, 2010)
In brackets after ≈: the same amount, converted by molar mass.

Tests used:
Streptococcus pyogenes [1] = experiment: Antibacterial activity against macrolide-resistant Streptococcus pyogenes 2094 harboring erm(A) gene after 22 passages and 10 compound-free subculturing by retest method
Streptococcus pyogenes [2] = experiment: Antibacterial activity against macrolide-resistant Streptococcus pyogenes 2011 harboring mef(A) gene after 50 passages following overnight incubation by agar dilution method
Streptococcus pneumoniae [3] = experiment: Antibacterial activity against macrolide-susceptible Streptococcus pneumoniae 1077 after 49 passages and 10 compound-free subculturing by retest method; assay type: functional
Streptococcus pneumoniae [4] = experiment: Antibacterial activity against macrolide-susceptible Streptococcus pneumoniae 1077 after overnight incubation by agar dilution method; assay type: functional
Streptococcus pyogenes [5] = experiment: Antibacterial activity against macrolide-resistant Streptococcus pyogenes 2368 harboring erm(B) gene after 6 passages and 10 compound-free subculturing by retest method
Streptococcus pneumoniae [6] = experiment: Antibacterial activity against macrolide-susceptible Streptococcus pneumoniae 7127 harboring S20N mutation in L4 ribosomal protein and A105V mutation in L22 ribosomal protein after 43 passages and 10 compound-free subculturing by retest method; assay type: functional
Streptococcus pyogenes [7] = experiment: Antibacterial activity against macrolide-resistant Streptococcus pyogenes 2094 harboring erm(A) gene after 6 passages and 10 compound-free subculturing by retest method
Streptococcus pyogenes [8] = experiment: Antibacterial activity against macrolide-resistant Streptococcus pyogenes 237 harboring mutation in L4 ribosomal protein after 20 passages and 10 compound-free subculturing by retest method
Streptococcus pneumoniae [9] = experiment: Antibacterial activity against macrolide-resistant Streptococcus pneumoniae 1635 harboring erm(A) gene after 32 passages and 10 compound-free subculturing by retest method; assay type: functional
How it was run: (§1)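 Multistep selection by daily serial passage in subinhibitory drug concentrations. Medium was cation-adjusted Mueller-Hinton broth plus 5% lysed horse blood. Each day the next inoculum came from the tube 1–2 dilutions below the MIC whose turbidity matched the growth control, for up to 50 days. Clone MICs by CLSI macrodilution; identity to the parent confirmed by SmaI PFGE.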

Streptococcus pneumoniae [10] = experiment: Antibacterial activity against macrolide-susceptible Streptococcus pneumoniae 1077 after 43 passages and 10 compound-free subculturing by retest method; assay type: functional
Streptococcus pneumoniae [11] = experiment: Antibacterial activity against Streptococcus pneumoniae harboring erm(A) gene after overnight incubation by agar dilution method; assay type: functional
How it was run: (§2)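 Clinical isolates collected 1998–2008, with macrolide-resistance genes confirmed by PCR. MICs by agar dilution on Mueller-Hinton agar with 5% sheep blood. Inoculum 10^4 CFU/spot, incubated overnight at 35°C in ambient air. S. pneumoniae ATCC 49619 was the quality-control strain in every run.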

Streptococcus pneumoniae [12] = experiment: Antibacterial activity against quinolone-susceptible Streptococcus pneumoniae after overnight incubation by agar dilution method; assay type: functional
How it was run: (§3)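 Agar dilution on Mueller-Hinton agar supplemented with 5% sheep blood. Inoculum 10^4 CFU/spot, incubated overnight at 35°C in ambient air. Test strains were clinical pneumococcal isolates. S. pneumoniae ATCC 49619 was included as the quality control strain in each run. MIC range, MIC50 and MIC90 were reported for each susceptibility category.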

Streptococcus pyogenes [13] = experiment: Antibacterial activity against macrolide-resistant Streptococcus pyogenes 2094 harboring erm(A) gene after 43 passages and 10 compound-free subculturing by retest method
Streptococcus pyogenes [14] = experiment: Antibacterial activity against macrolide-resistant Streptococcus pyogenes 2368 harboring erm(B) gene after 18 passages and 10 compound-free subculturing by retest method
Streptococcus pneumoniae [15] = experiment: Antibacterial activity against quinolone-resistant Streptococcus pneumoniae after overnight incubation by agar dilution method; assay type: functional
How it was run: as §3

Streptococcus pneumoniae [16] = experiment: Antibacterial activity against macrolide-resistant Streptococcus pneumoniae harboring erm(B) gene after overnight incubation by agar dilution method; assay type: functional
How it was run: (§4)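 Agar dilution MICs on Mueller-Hinton agar with 5% sheep blood. Inoculum 10^4 CFU/spot, incubated overnight at 35°C in ambient air. Clinical S. pneumoniae or group A streptococcal isolates; resistance genotypes (erm(B), erm(A), mef(A)/mef(E)) were assigned by PCR. S. pneumoniae ATCC 49619 served as QC strain in each run. Range, MIC50 and MIC90 reported per phenotype group.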

Streptococcus pyogenes [17] = experiment: Antibacterial activity against macrolide-resistant Streptococcus pyogenes 237 harboring mutation in L4 ribosomal protein after 43 passages and 10 compound-free subculturing by retest method
Streptococcus pneumoniae [18] = experiment: Antibacterial activity against macrolide-resistant Streptococcus pneumoniae 24 harboring erm(B) gene after 14 passages and 10 compound-free subculturing by retest method; assay type: functional
How it was run: as §1

Streptococcus pneumoniae [19] = experiment: Antibacterial activity against macrolide-susceptible Streptococcus pneumoniae 7127 harboring S20N mutation in L4 ribosomal protein and A105V mutation in L22 ribosomal protein after overnight incubation by agar dilution method; assay type: functional
Streptococcus pneumoniae [20] = experiment: Antibacterial activity against Streptococcus pneumoniae harboring mef(A) gene after overnight incubation by agar dilution method; assay type: functional
How it was run: as §2

Streptococcus pneumoniae [21] = experiment: Antibacterial activity against macrolide-susceptible Streptococcus pneumoniae 1077 after 29 passages and 10 compound-free subculturing by retest method; assay type: functional
Streptococcus pneumoniae [22] = experiment: Antibacterial activity against macrolide-resistant Streptococcus pneumoniae 1076 harboring erm(B) and mef(A) gene after 18 passages and 10 compound-free subculturing by retest method; assay type: functional
How it was run: as §1

Streptococcus pneumoniae [23] = experiment: Antibacterial activity against macrolide-resistant Streptococcus pneumoniae 1635 harboring erm(A) gene after overnight incubation by agar dilution method; assay type: functional
Streptococcus pyogenes [24] = experiment: Antibacterial activity against Streptococcus pyogenes harboring mutation in L4 ribosomal protein after overnight incubation by agar dilution method; assay type: functional
How it was run: as §2

Streptococcus pneumoniae [25] = experiment: Antibacterial activity against macrolide-resistant Streptococcus pneumoniae 3009 harboring mutation in 23S rRNA after 25 passages and 10 compound-free subculturing by retest method; assay type: functional
Streptococcus pneumoniae [26] = experiment: Antibacterial activity against macrolide-susceptible Streptococcus pneumoniae 7127 harboring S20N mutation in L4 ribosomal protein and A105V mutation in L22 ribosomal protein after 38 passages and 10 compound-free subculturing by retest method; assay type: functional
Streptococcus pyogenes [27] = experiment: Antibacterial activity against macrolide-resistant Streptococcus pyogenes 2094 harboring erm(A) gene after 34 passages and 10 compound-free subculturing by retest method
Streptococcus pyogenes [28] = experiment: Antibacterial activity against macrolide-resistant Streptococcus pyogenes 2094 harboring erm(A) gene after overnight incubation by agar dilution method
Streptococcus pneumoniae [29] = experiment: Antibacterial activity against macrolide-resistant Streptococcus pneumoniae 2686 harboring mutation in L4 ribosomal protein after 22 passages and 10 compound-free subculturing by retest method; assay type: functional
Streptococcus pyogenes [30] = experiment: Antibacterial activity against Streptococcus pyogenes harboring mef(A) gene after overnight incubation by agar dilution method; assay type: functional
How it was run: as §2

Streptococcus pneumoniae [31] = experiment: Antibacterial activity against macrolide-resistant Streptococcus pneumoniae harboring mutation in L4 ribosomal protein after overnight incubation by agar dilution method; assay type: functional
How it was run: as §4

Streptococcus pneumoniae [32] = experiment: Antibacterial activity against macrolide-resistant Streptococcus pneumoniae 3665 harboring mef(A) gene after 14 passages and 10 compound-free subculturing by retest method; assay type: functional

SMILES	MIC (Streptococcus pyogenes [1]) [µg/mL]	MIC (Streptococcus pyogenes [2]) [µg/mL]	MIC (Streptococcus pneumoniae [3]) [µg/mL]	MIC (Streptococcus pneumoniae [4]) [µg/mL]	MIC (Streptococcus pyogenes [5]) [µg/mL]	MIC (Streptococcus pneumoniae [6]) [µg/mL]	MIC (Streptococcus pyogenes [7]) [µg/mL]	MIC (Streptococcus pyogenes [8]) [µg/mL]	MIC (Streptococcus pneumoniae [9]) [µg/mL]	MIC (Streptococcus pneumoniae [10]) [µg/mL]	MIC (Streptococcus pneumoniae [11]) [µg/mL]	MIC50 (Streptococcus pneumoniae [12]) [µg/mL]	MIC90 (Streptococcus pneumoniae [12]) [µg/mL]	MIC (Streptococcus pyogenes [13]) [µg/mL]	MIC (Streptococcus pyogenes [14]) [µg/mL]	MIC50 (Streptococcus pneumoniae [15]) [µg/mL]	MIC90 (Streptococcus pneumoniae [15]) [µg/mL]	MIC50 (Streptococcus pneumoniae [16]) [µg/mL]	MIC90 (Streptococcus pneumoniae [16]) [µg/mL]	MIC (Streptococcus pyogenes [17]) [µg/mL]	other results
CC[C@H]1OC(=O)[C@@](C)(F)C(=O)[C@H](C)[C@@H](O[C@@H]2O[C@H](C)C[C@H](N(C)C)[C@H]2O)[C@](C)(OC)C[C@@H](C)C(=O)[C@H](C)[C@H]2N(CCCCn3cc(-c4cccc(N)c4)nn3)C(=O)O[C@]12C [SOLITHROMYCIN]	0.03 (≈ 0.0355 µM)	0.125 (≈ 0.148 µM)	0.06 (≈ 0.071 µM)	0.008 (≈ 0.00947 µM)	0.5 (≈ 0.592 µM)	0.004 (≈ 0.00473 µM)	0.016 (≈ 0.0189 µM)	0.5 (≈ 0.592 µM)	0.125 (≈ 0.148 µM)	0.06 (≈ 0.071 µM)	0.008 (≈ 0.00947 µM)	0.03 (≈ 0.0355 µM)	0.25 (≈ 0.296 µM)	0.25 (≈ 0.296 µM)	8 (≈ 9.47 µM)	0.008 (≈ 0.00947 µM)	0.06 (≈ 0.071 µM)	0.03 (≈ 0.0355 µM)	0.5 (≈ 0.592 µM)	0.03 (≈ 0.0355 µM)	MIC (Streptococcus pneumoniae [18]): 0.06 µg/mL (≈ 0.071 µM); MIC (Streptococcus pneumoniae [18]; Streptococcus pneumoniae, 24, read-out: MIC): 0.06 µg/mL (≈ 0.071 µM); MIC (Streptococcus pneumoniae [19]): 0.008 µg/mL (≈ 0.00947 µM); MIC50 (Streptococcus pneumoniae [20]): 0.03 µg/mL (≈ 0.0355 µM); MIC90 (Streptococcus pneumoniae [20]): 0.125 µg/mL (≈ 0.148 µM); MIC (Streptococcus pneumoniae [21]): 0.03 µg/mL (≈ 0.0355 µM); MIC (Streptococcus pneumoniae [22]): 32 µg/mL (≈ 37.9 µM); MIC (Streptococcus pneumoniae [23]): 0.008 µg/mL (≈ 0.00947 µM); MIC (Streptococcus pyogenes [24]): 0.06 µg/mL (≈ 0.071 µM); MIC (Streptococcus pneumoniae [25]): 0.03 µg/mL (≈ 0.0355 µM); MIC (Streptococcus pneumoniae [26]): 0.008 µg/mL (≈ 0.00947 µM); MIC (Streptococcus pyogenes [27]): 0.03 µg/mL (≈ 0.0355 µM); MIC (Streptococcus pyogenes [28]): 0.03 µg/mL (≈ 0.0355 µM); MIC (Streptococcus pneumoniae [29]): 1 µg/mL (≈ 1.18 µM)
CC[C@H]1OC(=O)[C@H](C)C(=O)[C@H](C)[C@@H](O[C@@H]2O[C@H](C)C[C@H](N(C)C)[C@H]2O)[C@](C)(OC)C[C@@H](C)C(=O)[C@H](C)[C@H]2N(CCCCn3cnc(-c4cccnc4)c3)C(=O)O[C@]12C [TELITHROMYCIN]	0.125 (≈ 0.154 µM)	1 (≈ 1.23 µM)	0.06 (≈ 0.0739 µM)	0.004 (≈ 0.00493 µM)	> 64	0.008 (≈ 0.00985 µM)	0.03 (≈ 0.0369 µM)	1 (≈ 1.23 µM)	0.03 (≈ 0.0369 µM)	0.06 (≈ 0.0739 µM)	0.03 (≈ 0.0369 µM)	0.125 (≈ 0.154 µM)	0.5 (≈ 0.616 µM)	0.5 (≈ 0.616 µM)	> 64	0.03 (≈ 0.0369 µM)	0.125 (≈ 0.154 µM)	0.06 (≈ 0.0739 µM)	1 (≈ 1.23 µM)	0.06 (≈ 0.0739 µM)	MIC50 (Streptococcus pyogenes [30]): 0.5 µg/mL (≈ 0.616 µM); MIC90 (Streptococcus pyogenes [30]): 1 µg/mL (≈ 1.23 µM); MIC (Streptococcus pneumoniae [19]): 0.008 µg/mL (≈ 0.00985 µM); MIC50 (Streptococcus pneumoniae [20]): 0.125 µg/mL (≈ 0.154 µM); MIC90 (Streptococcus pneumoniae [20]): 0.25 µg/mL (≈ 0.308 µM); MIC (Streptococcus pneumoniae [21]): 0.125 µg/mL (≈ 0.154 µM); MIC (Streptococcus pneumoniae [22]): 32 µg/mL (≈ 39.4 µM); MIC (Streptococcus pneumoniae [23]): 0.004 µg/mL (≈ 0.00493 µM); MIC50 (Streptococcus pneumoniae [31]): 0.125 µg/mL (≈ 0.154 µM); MIC90 (Streptococcus pneumoniae [31]): 0.25 µg/mL (≈ 0.308 µM); MIC (Streptococcus pyogenes [24]): 0.06 µg/mL (≈ 0.0739 µM); MIC (Streptococcus pneumoniae [25]): 0.06 µg/mL (≈ 0.0739 µM); MIC (Streptococcus pneumoniae [26]): 0.03 µg/mL (≈ 0.0369 µM); MIC (Streptococcus pyogenes [27]): 0.03 µg/mL (≈ 0.0369 µM); MIC (Streptococcus pyogenes [28]): 0.03 µg/mL (≈ 0.0369 µM); MIC (Streptococcus pneumoniae [32]): 0.25 µg/mL (≈ 0.308 µM); MIC (Streptococcus pneumoniae [32]; Streptococcus pneumoniae, 3665, read-out: MIC): 0.25 µg/mL (≈ 0.308 µM); MIC (Streptococcus pneumoniae [29]): 0.25 µg/mL (≈ 0.308 µM)
